Reference: ChEMBL document CHEMBL1149266, “2,3-diaminopyridine bradykinin B1 receptor antagonists” (J Med Chem, 2004)

Assays:
B1 bradykinin receptor [1] = target: T1, B1 bradykinin receptor (Homo sapiens, UniProt P46663); assay: Displacement of [3H]des-arg10, leu9-kallidin from human bradykinin B1 receptor expressed in CHO cells; type: cell-based
T1 sequence (P46663 whole entry): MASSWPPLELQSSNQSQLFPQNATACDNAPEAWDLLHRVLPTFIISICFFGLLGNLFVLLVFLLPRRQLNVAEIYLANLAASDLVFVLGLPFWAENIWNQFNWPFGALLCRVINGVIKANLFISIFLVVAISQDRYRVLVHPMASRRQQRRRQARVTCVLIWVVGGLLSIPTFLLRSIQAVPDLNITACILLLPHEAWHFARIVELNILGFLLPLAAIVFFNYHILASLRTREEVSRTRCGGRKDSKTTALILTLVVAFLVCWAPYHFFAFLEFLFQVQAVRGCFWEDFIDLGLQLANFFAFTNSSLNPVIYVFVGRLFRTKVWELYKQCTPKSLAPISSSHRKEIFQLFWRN
How it was run: (§1)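 Radioligand binding using CHO cells that stably express the human B1 or B2 receptor, with the appropriate radioligand for each; Ki in nM.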

[2] = Half life in Sprague-Dawley rat at 2 mg/kg, iv; type: ADME, organism-based; design: dose 2 mg/kg, route intravenous; details: in vivo
[3] = Clearance in Sprague-Dawley rat at 2 mg/kg, iv; type: ADME, organism-based; design: dose 2 mg/kg, route intravenous; details: in vivo
[4] = Oral bioavailability in Sprague-Dawley rat at 10 mg/kg, po; type: ADME, organism-based; details: in vivo
B1 bradykinin receptor [5] = target: T2, B1 bradykinin receptor (Oryctolagus cuniculus, UniProt P48748); assay: Binding affinity to rabbit bradykinin B1 receptor
T2 sequence (P48748 whole entry): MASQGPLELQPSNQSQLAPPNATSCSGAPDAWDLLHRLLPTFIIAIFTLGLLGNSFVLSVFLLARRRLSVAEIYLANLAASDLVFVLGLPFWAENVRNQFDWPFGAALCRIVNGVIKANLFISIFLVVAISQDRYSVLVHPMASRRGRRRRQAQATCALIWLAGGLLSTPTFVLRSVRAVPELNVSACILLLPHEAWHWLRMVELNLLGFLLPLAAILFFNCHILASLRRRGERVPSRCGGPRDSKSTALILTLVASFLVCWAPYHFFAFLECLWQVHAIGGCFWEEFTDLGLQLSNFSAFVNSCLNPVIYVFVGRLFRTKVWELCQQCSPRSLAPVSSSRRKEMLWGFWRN
How it was run: (§2)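 Radioligand binding at rat or rabbit B1 receptor; Ki in nM. Values are the average of at least two experiments, with ±25% interassay variability.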

B1 bradykinin receptor [6] = target: T3, B1 bradykinin receptor (Rattus norvegicus, UniProt P97583); assay: Displacement of [3H]des-arg10 kallidin from rat bradykinin B1 receptor expressed in CHO cells; type: cell-based; how it was run: as §2
T3 sequence (P97583 whole entry): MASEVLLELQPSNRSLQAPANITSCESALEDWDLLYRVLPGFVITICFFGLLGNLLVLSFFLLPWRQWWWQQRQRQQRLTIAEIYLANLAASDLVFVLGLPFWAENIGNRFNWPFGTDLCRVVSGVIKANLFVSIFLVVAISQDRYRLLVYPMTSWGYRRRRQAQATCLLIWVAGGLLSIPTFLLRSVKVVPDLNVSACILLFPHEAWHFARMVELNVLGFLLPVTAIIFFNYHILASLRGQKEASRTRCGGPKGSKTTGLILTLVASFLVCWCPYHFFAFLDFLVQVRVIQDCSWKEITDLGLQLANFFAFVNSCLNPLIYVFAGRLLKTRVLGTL

B1 bradykinin receptor [7] = target: T1, B1 bradykinin receptor; assay: Antagonist activity at bradykinin B1 receptor expressed in CHO cells assessed as inhibition of des-arg10-kallidin-induced increase in cytosolic calcium level by FLIPR assay; type: functional, cell-based
How it was run: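 FLIPR functional assay using functionally active human B1 receptors; IC50 in nM.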

[8] = Half life in mongrel dog at 1 mg/kg, iv; type: ADME, organism-based, Canis lupus familiaris; design: dose 1 mg/kg, route intravenous; details: in vivo
[9] = Oral bioavailability in mongrel dog at 3 mg/kg, po; type: ADME, organism-based, Canis lupus familiaris; details: in vivo
[10] = Clearance in mongrel dog at 1 mg/kg, iv; type: ADME, organism-based, Canis lupus familiaris; design: dose 1 mg/kg, route intravenous; details: in vivo
Oryctolagus cuniculus = assay: Antinociceptive effect against CFA-induced hyperalgesia in iv dosed New Zealand rabbit model by spinal nociceptive reflex assay; type: functional; details: read-out: ID50 (the source's name)
How it was run: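 CFA was used to induce mechanical hyperalgesia in the rabbit hind paw. The read-out was inhibition of the spinal nociceptive reflex to a noxious pinch of the inflamed paw. Antagonist was dosed iv over a dose range, giving an ID50 (mg/kg). Three rabbits per experiment.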

[11] = target: T4, B1 bradykinin receptor (Oryctolagus cuniculus) (UniProt P48748); assay: Inhibition of desArg9-bradykinin-induced decrease in mean arterial blood pressure in iv dosed New Zealand white rabbit; type: functional, organism-based
T4 sequence (whole entry): T2 sequence (P48748 whole entry)
How it was run: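 Rabbits received iv LPS to induce vascular B1 receptors. The depressor blood pressure response to DABK (1 μg/kg iv) was recorded. Rising iv doses of antagonist were given as pretreatment before repeated DABK doses, giving an AD50 (mg/kg). Three rabbits per experiment.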

B1 bradykinin receptor [12] = target: T2, B1 bradykinin receptor; assay: Activity at rabbit bradykinin B1 receptor assessed by FLIPR assay; type: functional
How it was run: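 FLIPR functional assay using functionally active rabbit B1 receptors; IC50 in nM. Values are the average of at least two experiments, with ±30% interassay variability.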

B2 bradykinin receptor = target: T5, B2 bradykinin receptor (Homo sapiens, UniProt P30411); assay: Displacement of [3H]bradykinin from human bradykinin B2 receptor expressed in CHO cells; type: cell-based; how it was run: as §1
T5 sequence (P30411 whole entry): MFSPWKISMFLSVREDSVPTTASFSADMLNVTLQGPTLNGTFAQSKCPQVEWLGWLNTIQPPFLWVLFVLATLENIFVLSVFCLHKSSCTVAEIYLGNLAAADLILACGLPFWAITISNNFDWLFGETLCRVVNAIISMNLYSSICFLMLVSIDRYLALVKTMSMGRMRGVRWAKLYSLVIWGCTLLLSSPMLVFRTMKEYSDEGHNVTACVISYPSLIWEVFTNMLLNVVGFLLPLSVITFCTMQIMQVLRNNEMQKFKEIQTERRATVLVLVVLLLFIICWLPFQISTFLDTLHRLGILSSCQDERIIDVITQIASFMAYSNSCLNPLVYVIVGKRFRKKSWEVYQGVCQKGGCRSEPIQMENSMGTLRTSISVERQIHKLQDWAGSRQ

Row | SMILES | Ki (B1 bradykinin receptor [1]) | half-life [2] | clearance [3] | bioavailability [4] | Ki (B1 bradykinin receptor [5]) | Ki (B1 bradykinin receptor [6]) | IC50 (B1 bradykinin receptor [7]) | half-life [8] | bioavailability [9] | clearance [10] | ED50 (Oryctolagus cuniculus) | AD50 [11] | IC50 (B1 bradykinin receptor [12]) | Ki (B2 bradykinin receptor)
1 | C[C@@H](Nc1nccc(Cl)c1NC(=O)CC#N)c1ccc(-c2cccc(F)c2C#N)cc1 | 2 nM (antagonist) | 54 min | 8.3 mL/min/kg | 80% | – | – | – | – | – | – | – | – | – | –
2 | C[C@@H](Nc1nccc(Cl)c1NC(=O)CC#N)c1ccc(-c2cccc(F)c2-c2nnnn2C)cc1 | 6 nM (antagonist) | – | – | – | 41.5 nM (antagonist) | 12 nM (antagonist) | – | – | – | – | – | – | – | –
3 | Cc1nc(-c2c(F)cccc2-c2ccc([C@@H](C)Nc3nccc(Cl)c3NC(=O)CC#N)cc2)no1 | 0.7 nM (antagonist) | 774 min | 4.9 mL/min/kg | 50% | – | – | 0.78 nM (antagonist) | 120 min | 25% | 5.9 mL/min/kg | – | – | – | –
4 | C[C@@H](Nc1nccc(Cl)c1NC(=O)CC#N)c1ccc(-c2cccc(F)c2-c2nnn(C)n2)cc1 | 0.5 nM (antagonist) | 468 min | 9 mL/min/kg | 73% | 3 nM (antagonist) | 119 nM (antagonist) | 1.17 nM (antagonist) | 228 min | 69% | 2.4 mL/min/kg | 3.1 mg/kg | 0.28 mg/kg | 3.9 nM (antagonist) | –
5 | COC(=O)c1ccc(C)cc1-c1ccc([C@@H](C)Nc2nccc(C)c2NC(=O)CC#N)cc1 | 1.2 nM (antagonist) | 36 min | 42 mL/min/kg | 21% | – | – | 1.4 nM (antagonist) | – | – | – | – | – | – | > 10 µM
6 | C[C@@H](Nc1nccc(Cl)c1NC(=O)CC#N)c1ccc(-c2cccc(F)c2C(F)(F)F)cc1 | 1.1 nM (antagonist) | 108 min | 36 mL/min/kg | 52% | – | – | – | – | – | – | – | – | – | –
7 | COC(=O)c1ccc(Cl)cc1-c1ccc([C@@H](C)Nc2nccc(Cl)c2NC(=O)CC#N)cc1 | 0.8 nM (antagonist) | 30 min | 25 mL/min/kg | 6% | – | – | 1.5 nM (antagonist) | 54 min | 2% | 5.5 mL/min/kg | – | – | – | –
8 | COC(=O)c1c(F)cccc1-c1ccc([C@@H](C)Nc2nccc(Cl)c2NC(=O)CC#N)cc1 | 0.4 nM (antagonist) | 126 min | 11 mL/min/kg | 50% | 0.69 nM (antagonist) | 35.3 nM (antagonist) | 0.25 nM (antagonist) | 162 min | 34% | 9 mL/min/kg | 2.1 mg/kg | 0.57 mg/kg | 2.4 nM (antagonist) | –
9 | Cc1noc(-c2c(F)cccc2-c2ccc([C@@H](C)Nc3nccc(Cl)c3NC(=O)CC#N)cc2)n1 | 0.5 nM (antagonist) | 528 min | 9.5 mL/min/kg | 62% | 2.7 nM (antagonist) | 81 nM (antagonist) | 0.94 nM (antagonist) | 126 min | 14% | 7.3 mL/min/kg | – | – | 12.3 nM (antagonist) | –
10 | CCCCC(=O)Nc1cccnc1NCc1ccc(-c2ccccc2C(=O)OC)cc1 | 200 nM (antagonist) | – | – | – | – | – | – | – | – | – | – | – | – | –
11 | COC(=O)c1c(Cl)cccc1-c1ccc([C@@H](C)Nc2nccc(Cl)c2NC(=O)CC#N)cc1 | 0.7 nM (antagonist) | 78 min | 24 mL/min/kg | 43% | 1.1 nM (antagonist) | 35.7 nM (antagonist) | 0.85 nM (antagonist) | 378 min | 23% | 8.7 mL/min/kg | 0.9 mg/kg | 0.8 mg/kg | 7.2 nM (antagonist) | –
